# In ChEMBL document CHEMBL3352004, “(7-Benzyloxy-2,3-dihydro-1H-pyrrolo[1,2-a]indol-1-yl)acetic Acids as S1P1 Functional Antagonists” (ACS Med Chem Lett, 2014):
# Calls of active or inactive are those of the source. No cut-off for these calls is given here.
# Columns and labels:
# [1] = Activation of Inward rectifier potassium channel in human atrial myocytes; assay type: cell-based; details: Cardiac atrium
# [2] = Half life in human; assay type: ADME, organism-based; details: in vivo
# [3] = target: T1, Sphingosine 1-phosphate receptor 1 (Homo sapiens, UniProt P21453); experiment: Agonist activity at human S1P1 receptor assessed as cAMP accumulation by HTRF assay; assay type: functional
# Outline: (§1)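 S1P1 engagement measured as cyclase activity in a homogeneous time-resolved fluorescence (HTRF) assay.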
# [4] = Cmax in Sprague-Dawley rat at 1 mg/kg, po; assay type: ADME, organism-based; design: dose 1 mg/kg, route oral; details: in vivo
# [5] = Volume of distribution at steady state in Sprague-Dawley rat at 1 mg/kg, iv; assay type: ADME, organism-based; design: dose 1 mg/kg, route intravenous; details: in vivo, read-out: Vdss
# [6] = target: T1, Sphingosine 1-phosphate receptor 1; experiment: Agonist activity at human S1P1 receptor by beta-arrestin recruitment assay relative to S1P
# [7] = target: Sphingosine-1-phosphate receptor 1 (Canis lupus familiaris, UniProt W5VNF7); experiment: Agonist activity at dog S1P1 receptor assessed as cAMP accumulation by HTRF assay; assay type: functional; outline: as §1
# [8] = target: T2, Sphingosine 1-phosphate receptor 4 (Homo sapiens) (UniProt O95977); experiment: Agonist activity at human S1P4 receptor by beta-arrestin recruitment assay relative to S1P
# T2 sequence (whole entry): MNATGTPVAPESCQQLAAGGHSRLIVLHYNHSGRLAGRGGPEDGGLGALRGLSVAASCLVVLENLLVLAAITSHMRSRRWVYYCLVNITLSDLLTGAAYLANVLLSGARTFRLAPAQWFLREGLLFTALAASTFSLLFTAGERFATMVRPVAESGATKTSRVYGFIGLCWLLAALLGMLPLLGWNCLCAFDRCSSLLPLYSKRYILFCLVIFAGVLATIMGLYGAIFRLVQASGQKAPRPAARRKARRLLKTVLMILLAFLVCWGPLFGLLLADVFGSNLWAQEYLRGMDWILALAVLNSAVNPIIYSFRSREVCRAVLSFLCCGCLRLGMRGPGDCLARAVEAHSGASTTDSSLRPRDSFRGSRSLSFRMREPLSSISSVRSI
# [9] = target: T1, Sphingosine 1-phosphate receptor 1; experiment: Agonist activity at human S1P1 receptor by beta-arrestin recruitment assay
# [10] = species: Rattus norvegicus; experiment: Reduction in lymphocyte count in Sprague-Dawley rat; assay type: functional, organism-based
# Outline: (§2)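 A PK/PD model relating plasma drug concentration to circulating lymphocyte counts was used to derive the plasma concentration that reduces lymphocytes by 50% (LL IC50, ng/mL).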
# [11] = target: Sphingosine 1-phosphate receptor 1 (Rattus norvegicus, UniProt P48303); experiment: Agonist activity at rat S1P1 receptor assessed as cAMP accumulation by HTRF assay; assay type: functional; outline: as §1
# [12] = target: Sphingosine 1-phosphate receptor 1 (Mus musculus) (UniProt O08530); experiment: Agonist activity at mouse S1P1 receptor assessed as cAMP accumulation by HTRF assay relative to S1P; assay type: functional
# [13] = Drug level in rat plasma at 1 mg/kg, po dosed for 6 consecutive days; assay type: ADME, organism-based; design: dose 1 mg/kg, route oral
# Outline: (§3)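 Repeat-dose rat CNS distribution: 1.0 mg/kg given on six consecutive days. Plasma, brain and CSF were sampled over the 24 h after the last dose. Average concentrations in brain and plasma gave the brain-to-plasma ratio.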
# [14] = target: T1, Sphingosine 1-phosphate receptor 1; experiment: Agonist activity at human S1P1 receptor assessed as cAMP accumulation by HTRF assay relative to S1P; assay type: functional
# [15] = target: Cytochrome P450 2D6 (Homo sapiens, UniProt P10635); experiment: Inhibition of CYP2D6 (unknown origin); assay type: ADME
# [16] = Cmax rat at 1000 mg/kg, po; assay type: ADME, organism-based; design: dose 1000 mg/kg, route oral; details: in vivo
# [17] = target: T3, Sphingosine 1-phosphate receptor 4 (Homo sapiens, UniProt O95977); experiment: Agonist activity at human S1P4 receptor by beta-arrestin recruitment assay
# T3 sequence (O95977 whole entry): T2 sequence (whole entry)
# [18] = species: Mus musculus; experiment: Reduction in lymphocyte count in mouse; assay type: functional, organism-based; outline: as §2
# [19] = target: Cytochrome P450 2C19 (Homo sapiens, UniProt P33261); experiment: Inhibition of CYP2C19 (unknown origin); assay type: ADME
# [20] = Systemic clearance in Sprague-Dawley rat at 1 mg/kg, iv; assay type: ADME, organism-based; design: dose 1 mg/kg, route intravenous; details: in vivo
# [21] = Elimination half life in Sprague-Dawley rat at 1 mg/kg, po; assay type: ADME, organism-based; design: dose 1 mg/kg, route oral; details: in vivo, read-out: beta t1/2 (converted)
# [22] = target: Cytochrome P450 1A2 (Homo sapiens, UniProt P05177); experiment: Inhibition of CYP1A2 (unknown origin); assay type: ADME
# [23] = target: Sphingosine 1-phosphate receptor 1 (Macaca mulatta) (UniProt H9EUW9); experiment: Agonist activity at monkey S1P1 receptor assessed as cAMP accumulation by HTRF assay relative to S1P; assay type: functional
# [24] = target: T4, Sphingosine 1-phosphate receptor 5 (Homo sapiens, UniProt Q9H228); experiment: Agonist activity at human S1P5 receptor by beta-arrestin recruitment assay
# [25] = target: Cytochrome P450 2C9 (Homo sapiens, UniProt P11712); experiment: Inhibition of CYP2C9 (unknown origin); assay type: ADME
# [26] = Ratio of drug level in rat brain to plasma at 1 mg/kg, po dosed for 6 consecutive days; assay type: ADME, organism-based; design: dose 1 mg/kg, route oral; details: read-out: BPR; outline: as §3
# [27] = Drug level in rat brain at 1 mg/kg, po dosed for 6 consecutive days; assay type: ADME, organism-based; design: dose 1 mg/kg, route oral; details: read-out: Drug uptake; outline: as §3
# [28] = target: Sphingosine 1-phosphate receptor 2 (Homo sapiens, UniProt O95136); experiment: Agonist activity at human S1P2 receptor by beta-arrestin recruitment assay
# [29] = target: Sphingosine 1-phosphate receptor 3 (Homo sapiens, UniProt Q99500); experiment: Agonist activity at human S1P3 receptor by beta-arrestin recruitment assay
# [30] = Ratio of drug level in brain to plasma in Sprague-Dawley rat; assay type: ADME; details: read-out: BPR
# Outline: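 Abbreviated rat CNS distribution: a single 1.0 mg/kg oral dose, with brain and plasma drug levels measured over 6 h. Brain-to-plasma ratio derived from these levels.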
# [31] = AUC (0 to infinity) in Sprague-Dawley rat at 1 mg/kg, iv or at 1 mg/kg, po; assay type: ADME, organism-based; details: plasma
# [32] = target: Cytochrome P450 3A4 (Homo sapiens, UniProt P08684); experiment: Inhibition of CYP3A4 (unknown origin); assay type: ADME
# [33] = Solubility in water in L-lysine adduct form; assay type: physicochemical
# [34] = target: Sphingosine 1-phosphate receptor 1 (Rattus norvegicus) (UniProt P48303); experiment: Agonist activity at rat S1P1 receptor assessed as cAMP accumulation by HTRF assay relative to S1P; assay type: functional
# [35] = target: Sphingosine 1-phosphate receptor 1 (Macaca mulatta, UniProt H9EUW9); experiment: Agonist activity at monkey S1P1 receptor assessed as cAMP accumulation by HTRF assay; assay type: functional; outline: as §1
# [36] = system: Mus musculus; experiment: Reduction of disease index score in C57Bl/6 mouse experimental autoimmune encephalomyelitis model of multiple sclerosis at 0.1 to 0.3 mg/kg dosed for 24 days; assay type: functional, organism-based
# Outline: (§4)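 Female C57Bl/6 mice with EAE, a demyelinating autoimmune disease induced to model MS, given compound orally at 0.1, 0.3 or 1.0 mg/kg for 24 days alongside a vehicle group. Clinical scoring began on day 10: 0 healthy; 1 limp tail or hind-limb weakness; 2 limp tail plus limb weakness, or weakness of ≥2 limbs; 3 severe limb weakness or single-limb paralysis; 4 paralysis of ≥2 limbs; 5 death. Mean group score reported.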
# [37] = species: Rattus norvegicus; experiment: Toxicity in telemeterized rat assessed as effect on cardiovascular function; assay type: organism-based, Heart; details: in vivo
# [38] = Oral bioavailability in Sprague-Dawley rat at 1 mg/kg; assay type: ADME, organism-based; details: in vivo
# [39] = Solubility in water in crystal phase; assay type: physicochemical
# [40] = target: Sphingosine-1-phosphate receptor 1 (Canis lupus familiaris) (UniProt W5VNF7); experiment: Agonist activity at dog S1P1 receptor assessed as cAMP accumulation by HTRF assay relative to S1P; assay type: functional
# [41] = target: T4, Sphingosine 1-phosphate receptor 5; experiment: Agonist activity at human S1P5 receptor by beta-arrestin recruitment assay relative to S1P
# [42] = Tmax in Sprague-Dawley rat at 1 mg/kg, po; assay type: ADME, organism-based; design: dose 1 mg/kg, route oral; details: in vivo
# [43] = target: Sphingosine 1-phosphate receptor 1 (Mus musculus, UniProt O08530); experiment: Agonist activity at mouse S1P1 receptor assessed as cAMP accumulation by HTRF assay; assay type: functional; outline: as §1
# [44] = system: P2Y purinoceptor (Rattus norvegicus); experiment: Binding affinity to P2Y purinoceptor (rat) by [35S]dATPalphaS competitive binding assay
# [45] = system: Mus musculus; experiment: Prevention of severity of disease in C57Bl/6 mouse experimental autoimmune encephalomyelitis model of multiple sclerosis at 1 mg/kg dosed for 24 days; assay type: functional, organism-based; design: dose 1 mg/kg; outline: as §4
# [46] = target: Voltage-gated inwardly rectifying potassium channel KCNH2 (Homo sapiens, UniProt Q12809); experiment: Binding affinity to human ERG
# [47] = system: Mus musculus; experiment: Reduction of disease index score in C57Bl/6 mouse experimental autoimmune encephalomyelitis model of multiple sclerosis at 0.1 mg/kg dosed for 24 days; assay type: functional, organism-based; design: dose 0.1 mg/kg; outline: as §4
# T4 sequence (Q9H228 whole entry): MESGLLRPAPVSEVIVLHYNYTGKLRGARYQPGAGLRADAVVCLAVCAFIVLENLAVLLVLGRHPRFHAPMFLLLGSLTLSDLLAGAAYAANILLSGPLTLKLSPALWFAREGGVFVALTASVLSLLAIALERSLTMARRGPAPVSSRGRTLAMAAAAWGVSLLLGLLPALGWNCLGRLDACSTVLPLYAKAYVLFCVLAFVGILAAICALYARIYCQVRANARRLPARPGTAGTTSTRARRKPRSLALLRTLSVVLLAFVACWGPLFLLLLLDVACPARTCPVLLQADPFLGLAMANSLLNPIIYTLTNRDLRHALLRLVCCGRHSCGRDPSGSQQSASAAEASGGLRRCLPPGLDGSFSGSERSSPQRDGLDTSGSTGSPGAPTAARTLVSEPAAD
# T1 sequence (P21453 whole entry): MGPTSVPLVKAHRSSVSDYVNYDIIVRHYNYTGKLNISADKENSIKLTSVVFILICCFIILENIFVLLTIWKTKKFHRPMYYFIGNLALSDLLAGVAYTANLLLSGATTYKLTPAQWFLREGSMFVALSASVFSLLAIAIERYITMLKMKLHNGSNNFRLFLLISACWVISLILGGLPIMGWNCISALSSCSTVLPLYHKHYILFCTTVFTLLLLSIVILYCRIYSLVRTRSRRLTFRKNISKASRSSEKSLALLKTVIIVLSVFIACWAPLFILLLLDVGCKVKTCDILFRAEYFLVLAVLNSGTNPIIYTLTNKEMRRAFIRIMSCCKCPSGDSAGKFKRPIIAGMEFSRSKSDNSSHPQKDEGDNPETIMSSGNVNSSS
# Sequence of Sphingosine 1-phosphate receptor 1 (Macaca mulatta, UniProt H9EUW9) (H9EUW9 whole entry): as the sequence (P21453 whole entry) above, with P3S, H12L, I37T, K41R, S189P, I241M, E365D counted along it
# Sequence of Sphingosine 1-phosphate receptor 1 (Macaca mulatta) (H9EUW9 as listed by the source): as the sequence (P21453 whole entry) above, with P3S, H12L, I37T, K41R, S189P, I241M, E365D counted along it
# Sequence of Sphingosine 1-phosphate receptor 3 (Q99500 whole entry): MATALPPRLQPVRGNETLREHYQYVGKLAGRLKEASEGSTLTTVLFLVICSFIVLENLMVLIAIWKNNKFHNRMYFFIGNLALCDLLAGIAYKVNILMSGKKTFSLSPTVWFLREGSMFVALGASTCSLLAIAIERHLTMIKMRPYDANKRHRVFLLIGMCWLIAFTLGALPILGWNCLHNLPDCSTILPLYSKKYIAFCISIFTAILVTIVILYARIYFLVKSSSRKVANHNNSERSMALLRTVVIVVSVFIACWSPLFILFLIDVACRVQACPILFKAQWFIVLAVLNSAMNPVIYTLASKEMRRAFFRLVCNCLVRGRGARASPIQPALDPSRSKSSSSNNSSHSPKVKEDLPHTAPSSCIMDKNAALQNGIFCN
# Sequence of Sphingosine 1-phosphate receptor 2 (O95136 whole entry): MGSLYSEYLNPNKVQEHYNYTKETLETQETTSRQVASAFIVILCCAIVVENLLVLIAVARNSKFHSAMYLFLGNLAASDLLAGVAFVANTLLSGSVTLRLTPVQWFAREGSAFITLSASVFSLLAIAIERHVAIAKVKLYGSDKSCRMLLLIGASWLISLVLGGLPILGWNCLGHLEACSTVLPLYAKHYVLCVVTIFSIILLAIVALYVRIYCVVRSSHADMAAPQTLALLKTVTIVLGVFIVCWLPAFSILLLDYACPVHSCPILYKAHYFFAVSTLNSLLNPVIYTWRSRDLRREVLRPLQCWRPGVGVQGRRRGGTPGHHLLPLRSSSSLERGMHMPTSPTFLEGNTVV
# Sequence of Voltage-gated inwardly rectifying potassium channel KCNH2 (Q12809 whole entry): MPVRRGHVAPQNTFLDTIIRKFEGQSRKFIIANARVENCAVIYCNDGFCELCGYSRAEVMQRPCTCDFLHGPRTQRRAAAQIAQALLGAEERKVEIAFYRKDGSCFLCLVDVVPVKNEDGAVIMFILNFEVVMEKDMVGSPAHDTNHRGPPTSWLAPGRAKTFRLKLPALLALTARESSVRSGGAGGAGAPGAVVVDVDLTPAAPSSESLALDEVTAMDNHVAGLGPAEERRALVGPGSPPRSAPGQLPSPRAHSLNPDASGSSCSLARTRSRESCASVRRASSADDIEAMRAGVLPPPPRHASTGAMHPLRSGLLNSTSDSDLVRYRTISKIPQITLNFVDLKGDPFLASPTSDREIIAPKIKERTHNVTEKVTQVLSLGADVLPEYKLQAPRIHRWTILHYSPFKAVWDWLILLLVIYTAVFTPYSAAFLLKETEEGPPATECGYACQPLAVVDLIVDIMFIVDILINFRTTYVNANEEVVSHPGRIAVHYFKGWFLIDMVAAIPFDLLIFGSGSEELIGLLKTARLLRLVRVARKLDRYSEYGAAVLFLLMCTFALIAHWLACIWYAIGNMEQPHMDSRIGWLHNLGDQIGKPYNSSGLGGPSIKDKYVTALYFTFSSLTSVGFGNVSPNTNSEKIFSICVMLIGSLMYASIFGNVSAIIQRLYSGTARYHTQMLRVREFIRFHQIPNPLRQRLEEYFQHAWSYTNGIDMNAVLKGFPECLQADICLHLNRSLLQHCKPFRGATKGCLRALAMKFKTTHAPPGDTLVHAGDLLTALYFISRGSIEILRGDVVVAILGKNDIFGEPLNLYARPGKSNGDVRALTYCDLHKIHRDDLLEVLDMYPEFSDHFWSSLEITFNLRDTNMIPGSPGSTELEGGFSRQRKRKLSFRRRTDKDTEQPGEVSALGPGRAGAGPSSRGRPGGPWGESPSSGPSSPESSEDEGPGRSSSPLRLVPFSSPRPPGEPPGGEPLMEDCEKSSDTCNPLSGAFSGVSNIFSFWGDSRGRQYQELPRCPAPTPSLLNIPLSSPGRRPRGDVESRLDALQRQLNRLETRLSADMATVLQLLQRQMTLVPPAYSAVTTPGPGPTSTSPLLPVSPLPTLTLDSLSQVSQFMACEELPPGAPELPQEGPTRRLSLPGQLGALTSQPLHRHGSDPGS
# Sequence of Sphingosine 1-phosphate receptor 1 (Mus musculus) (O08530 whole entry): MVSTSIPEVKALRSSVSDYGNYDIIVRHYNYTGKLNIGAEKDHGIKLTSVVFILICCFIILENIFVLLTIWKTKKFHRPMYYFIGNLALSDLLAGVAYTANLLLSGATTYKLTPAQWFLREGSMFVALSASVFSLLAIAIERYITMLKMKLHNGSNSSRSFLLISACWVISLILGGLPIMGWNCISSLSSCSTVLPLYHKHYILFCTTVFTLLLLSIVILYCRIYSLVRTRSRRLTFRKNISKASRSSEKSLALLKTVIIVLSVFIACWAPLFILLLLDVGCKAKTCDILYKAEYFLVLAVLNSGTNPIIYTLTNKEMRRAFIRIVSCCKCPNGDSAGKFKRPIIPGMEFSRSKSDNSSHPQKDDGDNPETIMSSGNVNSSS
# Sequence of Sphingosine 1-phosphate receptor 1 (Mus musculus, UniProt O08530) (O08530 whole entry): as above
# Sequence of Cytochrome P450 2C9 (P11712 whole entry): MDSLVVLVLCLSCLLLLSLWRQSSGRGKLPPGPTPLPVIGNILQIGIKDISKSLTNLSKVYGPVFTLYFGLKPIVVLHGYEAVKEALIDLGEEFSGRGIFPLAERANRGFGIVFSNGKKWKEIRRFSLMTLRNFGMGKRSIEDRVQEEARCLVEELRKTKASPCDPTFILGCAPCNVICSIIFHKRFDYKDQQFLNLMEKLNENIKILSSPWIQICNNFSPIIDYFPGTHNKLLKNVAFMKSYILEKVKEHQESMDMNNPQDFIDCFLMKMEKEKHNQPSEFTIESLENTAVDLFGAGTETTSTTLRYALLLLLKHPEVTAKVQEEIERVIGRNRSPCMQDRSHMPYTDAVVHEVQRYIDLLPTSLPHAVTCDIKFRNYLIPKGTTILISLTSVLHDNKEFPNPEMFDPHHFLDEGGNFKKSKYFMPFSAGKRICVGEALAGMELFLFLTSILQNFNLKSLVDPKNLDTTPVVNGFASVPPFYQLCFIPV
# Sequence of Sphingosine-1-phosphate receptor 1 (Canis lupus familiaris) (W5VNF7 as listed by the source): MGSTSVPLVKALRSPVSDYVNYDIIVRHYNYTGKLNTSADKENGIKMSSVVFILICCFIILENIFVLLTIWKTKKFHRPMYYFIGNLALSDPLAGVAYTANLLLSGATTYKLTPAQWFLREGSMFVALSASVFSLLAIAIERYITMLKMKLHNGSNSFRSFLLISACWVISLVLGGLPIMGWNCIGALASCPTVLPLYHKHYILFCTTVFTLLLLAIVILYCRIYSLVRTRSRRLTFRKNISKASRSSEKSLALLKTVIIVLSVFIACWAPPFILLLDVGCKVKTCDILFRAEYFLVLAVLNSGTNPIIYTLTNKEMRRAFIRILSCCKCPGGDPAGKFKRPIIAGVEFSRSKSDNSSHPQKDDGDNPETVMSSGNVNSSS
# Sequence of Sphingosine-1-phosphate receptor 1 (W5VNF7 whole entry): as the sequence (W5VNF7 as listed by the source) above
# Sequence of Sphingosine 1-phosphate receptor 1 (Rattus norvegicus) (P48303 whole entry): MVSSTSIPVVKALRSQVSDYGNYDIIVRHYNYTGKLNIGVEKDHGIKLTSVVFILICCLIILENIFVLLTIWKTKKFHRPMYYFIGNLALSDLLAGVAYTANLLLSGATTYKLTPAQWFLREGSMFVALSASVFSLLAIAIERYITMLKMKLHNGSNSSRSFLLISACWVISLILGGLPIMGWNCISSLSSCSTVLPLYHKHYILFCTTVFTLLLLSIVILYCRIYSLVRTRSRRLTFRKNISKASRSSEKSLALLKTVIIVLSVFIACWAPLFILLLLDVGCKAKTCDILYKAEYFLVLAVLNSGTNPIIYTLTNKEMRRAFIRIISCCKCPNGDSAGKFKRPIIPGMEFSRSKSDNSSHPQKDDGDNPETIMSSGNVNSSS
# Sequence of Sphingosine 1-phosphate receptor 1 (Rattus norvegicus, UniProt P48303) (P48303 whole entry): as above
compound,measurement,setting,value
CCCCCCCCCCCCC/C=C/[C@@H](O)[C@@H](N)COP(=O)(O)O,EC50,[1],2.1 nM
CCCCCCCCc1ccc(CCC(N)(CO)CO)cc1 [FINGOLIMOD],half-life,[2],89 h
CC(C)Oc1ccc(COc2ccc3c(c2)c(Cl)c2n3CC[C@@H]2CC(=O)O)cc1C(F)(F)F,EC50,[3],0.021 nM
same,Cmax,[4],0.584 µg/mL
same,Vd,[5],0.831 L/kg
same,Emax,[6],112%
same,EC50,[7],0.049 nM
same,Emax,[8],29%
same,EC50,[9],0.62 nM
same,IC50,[10],0.0254 mg/L
same,EC50,[11],0.05 nM
same,Emax,[12],95%
same,EC50,[1],8.9 nM
same,concentration at 6 days,[13],0.352 µg/mL
same,Emax,[14],99%
same,IC50,[15],> 50000 nM
same,Cmax,[16],72.2 µg/mL
same,EC50,[17],85 nM
same,IC50,[18],0.0183 mg/L
same,IC50,[19],> 50000 nM
same,clearance,[20],0.0926 L/h/kg
same,half-life,[21],5.09 h
same,IC50,[22],> 50000 nM
same,Emax,[23],84%
same,EC50,[24],19 nM
same,IC50,[25],> 50000 nM
same,Kp at 6 days,[26],1.61
same,concentration at 6 days,[27],0.568 µg/mL
same,EC50,[28],> 10000 nM
same,EC50,[29],> 10000 nM
same,Kp,[30],0.27
same,AUC(0-inf),[31],6.16 µg·h/mL
same,IC50,[32],> 50000 nM
same,solubility,[33],> 100 mg/mL
same,Emax,[34],81%
same,EC50,[35],0.058 nM
same,Activity,[36],Dose-dependent effect
same,Activity,[37],Non-toxic
same,bioavailability,[38],56.6%
same,solubility,[39],< 0.001 mg/mL
same,Emax,[40],59%
same,Emax,[41],59%
same,Tmax,[42],4.67 h
same,EC50,[43],0.064 nM
same,IC50,[44],Not Active
same,Activity,[45],Active
same,Activity,[46],Not Active
same,Activity,[47],inactive
CC(C)Oc1ccc(COc2ccc3c(c2)c(Cl)c2n3CC[C@@H]2CC(=O)O)cc1C#N,EC50,[3],0.025 nM
same,Cmax,[4],0.618 µg/mL
same,Vd,[5],0.9 L/kg
same,Emax,[6],112%
same,EC50,[7],0.049 nM
same,Emax,[8],85%
same,EC50,[9],0.63 nM
same,IC50,[10],0.0104 mg/L
same,EC50,[11],0.072 nM
same,Emax,[12],104%
same,Emax,[14],94%
same,EC50,[17],8600 nM
same,clearance,[20],0.192 L/h/kg
same,half-life,[21],3.44 h
same,Emax,[23],96%
same,EC50,[24],47 nM
same,IC50,[25],8500 nM
same,EC50,[28],> 10000 nM
same,EC50,[29],> 10000 nM
same,Kp,[30],0.09
same,AUC(0-inf),[31],4.21 µg·h/mL
same,Emax,[34],93%
same,EC50,[35],0.038 nM
same,Activity,[37],Non-toxic
same,bioavailability,[38],76.4%
same,Emax,[40],66%
same,Emax,[41],84%
same,Tmax,[42],4 h
same,EC50,[43],0.05 nM
same,IC50,[44]; read-out: IC50,390 nM
same,Activity,[46],Not Active
